# An excerpt weighted towards active compounds, which were near 1.5% of everything screened.
# TRAIL sens C8 = caspase-8 TRAIL sensitization. inhibition (viability loss, TRAIL sensitization), % at 10 µM. 360,000 tested, 1% active. AID 624354. NB7+C8 cells + TRAIL, ATPlite viability luminescence;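 active = compounds causing at least 50% loss of cell viability in the single-dose screen, relative to plate controls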
# FLuc act counter = affects firefly luciferase, flagging false hits in luciferase stimulation screens; ATPlite luciferase biochemical, luminescence, 10 min; 0 = ATP-free wells, 1 = DMSO control; AID 1027; activation factor at 10 µM; P08659; 200,000 tested, under 10 active;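 active = luciferase activation factor, scaled between plate controls, of at least 2 with compound at 10 µM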
# Target sequence (P08659 whole entry, looked up): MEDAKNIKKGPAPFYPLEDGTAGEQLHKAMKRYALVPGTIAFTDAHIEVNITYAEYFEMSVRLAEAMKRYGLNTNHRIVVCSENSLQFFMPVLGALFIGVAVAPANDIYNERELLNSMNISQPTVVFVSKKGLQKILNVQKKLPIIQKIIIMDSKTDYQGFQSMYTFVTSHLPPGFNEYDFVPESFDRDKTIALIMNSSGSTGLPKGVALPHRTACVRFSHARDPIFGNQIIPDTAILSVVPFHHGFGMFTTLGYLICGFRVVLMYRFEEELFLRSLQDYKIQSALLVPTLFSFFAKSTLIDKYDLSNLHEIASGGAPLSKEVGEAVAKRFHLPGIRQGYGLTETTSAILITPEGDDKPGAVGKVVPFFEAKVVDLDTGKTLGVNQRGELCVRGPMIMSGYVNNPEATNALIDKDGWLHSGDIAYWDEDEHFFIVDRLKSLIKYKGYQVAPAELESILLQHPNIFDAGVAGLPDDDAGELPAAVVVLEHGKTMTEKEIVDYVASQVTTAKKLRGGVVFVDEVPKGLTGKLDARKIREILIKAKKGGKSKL
#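 System: Luciferase/luciferin detection reagent, cell-free biochemical luciferase assay | Medium: PBS buffer for ATP | Dosing: Test compounds dosed from 2 mM stocks in 100% DMSO | Timing: 10 min at ambient temperature | Signal: Luminescence measurement of luciferase light output | Evaluation: Luciferase activation, seen as luminescence increase over controls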
# FLuc inhib CS = counter-screen for luciferase assay inhibitors: firefly luciferase inhibition | P08659 | AID 1006 | inhibition, % at 10 µM | ATPLite firefly luciferase biochemical luminescence, 10 min | 200,000 tested, 1.5% active;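 active = inhibition above about 50% when tested at 10 µM, limit read from the data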
# PPC-1+TRAIL kill = compounds killing PPC-1 cancer cells with TRAIL present (potentiator screen, no TRAIL-free arm) | PPC-1 cells + TRAIL, ATPLite viability luminescence | cell killing (% activity), % at 4 µM or 5 µM | 220,000 tested, 0.41% active;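 active = cell killing above 50% in the first pass at 4 µM, then a duplicate retest at 5 µM averaging 50% or more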;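 also: plate controls were cells with TRAIL plus DMSO for no effect and medium-only wells lacking cells for full effect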
# PPC1 cytotox = kills PPC-1 cells; 1,200 tested, 50% active; cytotoxicity, % at 5 µM; PPC-1 viability, ATPlite luminescence, overnight; shares compounds with PPC-1+TRAIL kill;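 active = reconfirmed compounds whose average cytotoxicity reaches 50% or more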;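 also: 0% = DMSO-treated cells and 100% = wells holding medium but no cells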
# Starred values were filed as active, the others as inactive; / = no result given.
SMILES,TRAIL sens C8,FLuc act counter,FLuc inhib CS,PPC-1+TRAIL kill,PPC1 cytotox
Cc1csc(NC(=O)c2cc3c(s2)CCC3)n1,84*,0.2,79*,51*,47
CN(C)c1ccc(/C=C/c2ccc3ccccc3n2)cc1,89*,/,/,92*,92*
CCCn1nnnc1NCc1ccccc1OCc1cccs1,-5,1.1,-6,6,13
CCn1c(Cl)c(C=O)s/c1=N\S(=O)(=O)c1ccccc1,39,/,/,23,38
CN(c1ccc(C(=O)Nc2ccc3c(c2)OCO3)cc1)S(C)(=O)=O,9,/,/,30,/
O=C(NCc1cccnc1)C1CCCN(S(=O)(=O)c2ccccc2)C1 (configuration not stated),16,1,2,7,9
CC(=O)Nc1ccc(S(=O)(=O)N2CCN(Cc3cccs3)CC2)cc1,4,1,-1,-15,/
CN(C)S(=O)(=O)c1ccc(C(=O)Nc2ccc(S(=O)(=O)NC3=NCCCCC3)cc2)cc1,-4,1,-2,-5,-10
Cc1cc(C(=O)COC(=O)c2cc(Cl)ccc2N)c(C)n1Cc1ccco1,34,0.7,34,8,/
COc1ccc2nc(-c3cccc(N)c3)[nH]c2c1,52*,0.1,87*,52*,52*
COc1cc2c(c(O)c1OC)C1Cc3ccc(OC)c(OC)c3CN1CC2 (configuration not stated),0,/,/,/,/
Cn1c(/C=C/c2ccccc2)nc2ccccc21,83*,0.1,94*,80*,82*
CCOc1ccc(C(=O)Nc2ccccc2NC(C)=O)cc1OCC,-1,1,2,-5,/
COc1ccc(-c2cc(=O)c3c(O)c(OC)c(O)cc3o2)cc1,70*,0.1,90*,64*,64*
Cc1ccccc1NC(=O)c1cnc2ccccn2c1=O,68*,0.2,82*,59*,61*
COc1ccc(N/C(=N\c2nc(C)cc(C)n2)NC(=O)C(C)C)cc1OC,-5,1.1,-10,-10,-17
Cc1ccc2nc(Cl)c(/C=N/Nc3ccc(C(=O)O)cc3)cc2c1,78*,/,/,87*,87*
Cc1nn(-c2ccccc2)c(C)c1/C=N\N1CCN(c2ccc(Cl)cc2)CC1,10,1,-4,1,3
Cc1ccccc1NC(=O)c1nc[nH]c1C(=O)NCc1ccccc1,3,1.1,-6,10,17
O=C(Nc1ccc2c(c1)OCCO2)c1cc2ccccc2o1,79*,0.1,92*,57*,56*
N/C(=N\OC(=O)c1ccc(Cl)cc1)c1ccccn1,69*,0,97*,3,7
OC1(c2ccc(Cl)c(Cl)c2)C[n+]2ccccc2N1Cc1ccccc1 (configuration not stated),11,/,/,19,/
CSc1ccc(S(=O)(=O)NC2CCCCCC2)cc1,-9,1,-4,0,1
O=C(Nc1ccon1)Nc1cc(Cl)ccc1Cl,-6,/,/,/,/
CCN(CC(=O)Nc1ccccc1C(F)(F)F)C(=O)C1=COCCO1,-22,/,/,/,/
SMILES,TRAIL sens C8,FLuc act counter,FLuc inhib CS,PPC-1+TRAIL kill,PPC1 cytotox
CN(C(=O)c1ccc2c(c1)OCO2)C1(C(=O)NC2CCCC2)CCCCC1,-6,1.1,-5,6,2
CC1CCCCC12NC(=O)N(CC(=O)c1ccc3c(c1)OCO3)C2=O (configuration not stated),15,/,/,/,/
Cc1ccc(C(=O)N/C(=C\c2cn(S(=O)(=O)N(C)C)c3ccccc23)C(=O)NCCCN2CCOCC2)cc1,-6,/,/,/,/
COc1ccc(NC(=O)Nc2ccc3nonc3c2)cc1,6,/,/,24,/
Cc1ccc(OCc2nc(-c3ccccn3)no2)c(Br)c1,59*,0.2,79*,35,37
O=C(CN1C(=O)c2ccccc2S1(=O)=O)c1ccc2c(c1)OCCO2,85*,/,/,84*,82*
COc1ccc(C(=O)Nc2cc(C)on2)c(OC)c1,23,/,/,/,/
N#CCc1nc(CSc2nc3ccccc3s2)cs1,29,0.9,6,-15,-32
O=C(Cc1cccs1)Nc1ccc(Cl)cc1,-6,0.9,5,3,2
CCCC[C@@H]1CNCCN1CCc1cc(C(F)(F)F)cc(C(F)(F)F)c1,11,/,/,/,/
NS(=O)(=O)c1cccc(NC(=S)NCc2ccc3c(c2)OCO3)c1,-5,1,-1,9,0
Cn1c2ccccc2c(=O)c2ccc(-c3ccc4c(c3)OCO4)cc21,41,/,/,/,/
O=C(Nc1ccc2c(c1)OCO2)c1ccncc1,2,1,1,-2,/
